Assay outcomes (PubChem)
HKDC1 inh = HKDC1 (human) hexokinase inhibition | Q2TB90 | inhibition, % at 20 µM | hit rate 0.16% among 340,000 | recombinant HKDC1, G6PDH/diaphorase resazurin coupled fluorescence;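 active means inhibition above about 35% when tested at 20 µM, limit read from the data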
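Assay system – recombinant HKDC1 (HK5) hexokinase enzyme, produced in-house · Input – HKDC1 at 5 µg/mL · Reagent – glucose plus 1 mM ATP as hexokinase substrates · Timing – 90 min reaction incubation at room temperature, dark · Measured by – G6PDH/diaphorase-coupled fluorescence, 1 mM NADP, 100 µM resazurin, 525/613 nm · Benchmarks – DMSO-enzyme wells negative, buffer-substituted wells positive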
PKA-R2B act = PKA-R2B complex activation. AID 504700. hit rate 0.079% among 340,000. activation, % at 11.4 µM. PKA-R2B holoenzyme dissociation, Cy5-IP20 fluorescence polarization; R2B truncated from residue 108, S112A mutant; 0% DMSO only, 100% 113 µM cGMP;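 active means activation above a cutoff set at the mean over all compounds plus 3 SD, cut at about 18% in these data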;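 further: higher means more holoenzyme dissociation and a rise in polarization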
PfGluPho inh = PfG6PD (Plasmodium falciparum) enzyme inhibition; inhibition, % at 20 µM; hit rate 0.78% among 350,000; AID 504690; PfGluPho enzyme, NADPH resazurin-diaphorase fluorescence;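 active means inhibition reaching at least a set limit at 20 µM in the primary screen, cut at about 59% in these data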
ATG4B inhibitor = ATG4B (human) cysteine protease inhibition; Q9Y4P1; AID 504462; ATG4B cleavage of LC3-PLA2, NBD-HPC fluorescence, 1 h; hit rate 0.51% among 340,000; inhibition, % at 8.33 µM; in the data active means inhibition above about 40%
Target sequence (Q9Y4P1 whole entry, looked up): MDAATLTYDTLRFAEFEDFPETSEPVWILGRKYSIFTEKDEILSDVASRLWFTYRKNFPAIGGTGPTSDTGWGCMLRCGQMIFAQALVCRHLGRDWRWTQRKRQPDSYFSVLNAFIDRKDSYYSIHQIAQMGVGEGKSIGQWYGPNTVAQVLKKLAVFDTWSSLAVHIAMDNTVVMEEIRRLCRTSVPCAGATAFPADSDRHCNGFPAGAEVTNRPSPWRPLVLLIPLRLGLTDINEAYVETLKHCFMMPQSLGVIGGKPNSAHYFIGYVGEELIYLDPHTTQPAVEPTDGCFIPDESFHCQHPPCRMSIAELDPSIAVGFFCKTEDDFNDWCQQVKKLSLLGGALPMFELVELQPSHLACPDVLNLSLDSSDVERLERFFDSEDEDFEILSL
T cell modulator = modulates CD8 T cell binding to vesicles; hit rate 0.068% among 330,000; response (vesicle binding), % at 7 µM; 2C CD8+ T cell-vesicle binding, flow cytometry; active compounds read low;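 active means response, share of CD8 T cells binding vesicles, and their 90th percentile fluorescence all below set limits, cut at about 80% in these data, passing the limit was not always enough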;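 further: values below 100% mean blocked vesicle binding to the CD8+ T cells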
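System: murine 2C transgenic CD8+ T lymphocytes; also added: QL9-loaded Drosophila micro-vesicles; times: binding 1.5 h at 37 °C; measured by: flow cytometry, PE anti-B7-1 (FL2) versus Alexa647 anti-CD8 (FL8), PFA-fixed; control set: Peptide-free naked vesicles (low) and QL9 vesicles with 0.7% DMSO vehicle (high)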
PKA-R1A activ = PKA-R1A complex activation; activation, % at 11.4 µM; PKA-R1A dissociation, Cy5-IP20 fluorescence polarization; scaled: DMSO 0%, 113 µM cGMP 100%; hit rate 0.083% among 340,000; AID 504707;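 active means percent activation above the mean of all tested compounds plus 3 SD, cut at about 19% in these data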;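 further: higher means more PKAc released from R1A so a rise in polarization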
PfGluPho conf = confirmation of Plasmodium falciparum G6PD inhibitors | shares compounds with PfGluPho inh | recombinant PfGluPho, NADPH-diaphorase-resazurin fluorescence | inhibition, % at 20 µM | hit rate 34% among 2,400 | AID 504753;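 active means inhibition of at least 50% at 20 µM in any single replicate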
Diaph ctr 10uM = inhibits diaphorase or oxidizes, flagging false PfG6PD hits; shares compounds with PfGluPho inh; diaphorase-coupled resazurin reduction, fluorescence, NADPH 10 uM; inhibition, % at 20 µM; hit rate 39% among 820;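 active means average inhibition reaching 50% or more with the compound at 20 µM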;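 further: resorufin red fluorescence formed as diaphorase reduces resazurin using NADPH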
Diaph ctr 30uM = inhibits diaphorase or oxidizes, flagging false PfG6PD hits; Diaphorase/resazurin coupled assay, resorufin fluorescence, 30 uM NADPH; shares compounds with PfGluPho inh; hit rate 29% among 820; inhibition, % at 20 µM;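 active means inhibition averaging 50% or more, tested at 20 µM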
Large screens that a line does not name were inactive (follow-up assays come after a bar, where shown). An excerpt weighted towards active compounds, which were near 1.6% of everything screened.

CC(=O)c1ccc(OCC(=O)OCC(=O)c2ccc(S(=O)(=O)N3CCCCC3)cc2)cc1	none (no result: HKDC1 inh, ATG4B inhibitor, T cell modulator)
Nc1nnc(Cc2ccc(Cl)cc2)s1	none
Cc1ccc(S(=O)(=O)SCCCSS(=O)(=O)c2ccc(C)cc2)cc1	PfGluPho inh 123 (no result: T cell modulator) | PfGluPho conf 81 | Diaph ctr 10uM inactive | Diaph ctr 30uM inactive
NC(=S)NNc1ccc(Cl)c(Cl)c1	PfGluPho inh 65 | PfGluPho conf inactive
Cc1nc2cc(NC(=O)c3ccc(Br)s3)ccc2s1	PfGluPho inh 67 | PfGluPho conf inactive
CC(C)(C)c1ccc(-c2noc(CNC(=O)c3ccco3)n2)cc1	none
C=CCc1c(C)[nH]c2c(OC)cccc2c1=S	PfGluPho inh 62 | PfGluPho conf inactive
COCC1CCN(C(=O)c2cc(COc3ccccc3SC)on2)C1 (stereo not drawn)	none
Cn1c(=O)[nH]c(=O)c2c1nc(SCC(=O)O)n2CCc1ccccc1	PfGluPho inh 62.8 | PfGluPho conf inactive
O=C(Cc1c(F)cccc1Cl)Nc1ccccc1-c1ccccc1	none
CCn1c([N+](=O)[O-])nc2c1c(=O)[nH]c(=O)n2C	PfGluPho inh 67 (no result: T cell modulator) | PfGluPho conf 52 | Diaph ctr 10uM inactive | Diaph ctr 30uM inactive
Cc1cc(C(=O)Nc2nnc(C(F)(F)F)s2)cs1	PfGluPho inh 119 | PfGluPho conf 82 | Diaph ctr 10uM 77 | Diaph ctr 30uM 72
CCCCC1C(=O)N(c2ccccc2)N(c2ccc(O)cc2)C1=O (stereo not drawn)	PfGluPho inh 78 | PfGluPho conf 54 | Diaph ctr 10uM inactive | Diaph ctr 30uM inactive
Cc1ccccc1CNC(=O)c1cc(COc2ccc(F)cc2F)on1	none
CC(Oc1ccc2c(c1)oc(=O)c1ccccc12)C(=O)NC(Cc1c[nH]c2ccc(O)cc12)C(=O)O (stereo not drawn)	none
COCCOC(=O)c1c(C)n(C)c2ccc(OC(=O)c3c(OC)cccc3OC)cc12	PfGluPho inh 59.5 | PfGluPho conf inactive
COCc1cc(=O)n2[nH]c(C(C)(C)C)cc2n1	PfGluPho inh 61.0 | PfGluPho conf 48.4 | Diaph ctr 10uM inactive | Diaph ctr 30uM inactive
Cc1cc2[nH]c3c4ccccc4nc(C)c3c2cc1C	PfGluPho inh 75 (no result: T cell modulator) | PfGluPho conf inactive
O=[N+]([O-])c1ccc(Sc2cccc3cccnc23)c2cccnc12	PfGluPho inh 94 | PfGluPho conf 53 | Diaph ctr 10uM 66 | Diaph ctr 30uM inactive
COC(=O)CCC(=O)OC1(C)C(=O)C2=CN(Cc3ccco3)C(c3ccc(OC)cc3)=CC2=C(Br)C1=O (stereo not drawn)	none (no result: HKDC1 inh, PKA-R2B act, PfGluPho inh, ATG4B inhibitor, PKA-R1A activ)
COc1ccc(C(=O)CNc2ccc(C)cc2C)cc1	none
COc1ccc(C(=O)O)cc1S(=O)(=O)Nc1ccccc1Cc1ccccc1	none (no result: T cell modulator)
O=C(Nc1ccccc1)c1nnsc1S(=O)c1ccc(Cl)cc1 (stereo not drawn)	PfGluPho inh 63.6 | PfGluPho conf inactive
COc1ccc(OC)c(NC(=O)/C=C/c2ccc(S(=O)(=O)N3CCOCC3)cc2)c1	none (no result: T cell modulator)
CCNC(=O)C1CCCc2c1[nH]c1ccc(Cl)cc21 (stereo not drawn)	none
Cc1nn(C)cc1CN(C)C(=O)C1CCC(=O)N(CCc2cccc(F)c2)C1 (stereo not drawn)	none (no result: HKDC1 inh, ATG4B inhibitor, T cell modulator)
CC(C(=O)Nc1cc([N+](=O)[O-])ccc1Cl)N1CCN(c2ccc(O)cc2)CC1 (stereo not drawn)	PfGluPho inh 60 | PfGluPho conf inactive
CCOC(=O)C1=CC[C@H]2c3c(c4ccccc4n3C)C(=O)C1N2Cc1ccccc1	none
CCC1(c2ccc(Cl)cc2)NC(=O)N(CC(=O)NC2CCCCCC2)C1=O (stereo not drawn)	none (no result: T cell modulator)
Cc1ccccc1NC1=C(C(=O)c2ccccc2)N(C)S(=O)(=O)c2ccccc21	none
O=C(Nc1ccc([N+](=O)[O-])cc1Cl)c1cc(Cl)ccc1O	PfGluPho inh 93.6 | PfGluPho conf 51.3 | Diaph ctr 10uM inactive | Diaph ctr 30uM inactive
CC(=O)Nc1cccc(-c2cc(-c3c(Cl)cccc3Cl)no2)c1	none
O=C(Nc1nnc(C(F)(F)F)s1)c1ccc(Br)s1	PfGluPho inh 85 | PfGluPho conf 72 | Diaph ctr 10uM 65 | Diaph ctr 30uM 52
CCOC(=O)C1CCN(C(=O)COC(=O)CSc2ccc([N+](=O)[O-])cc2)CC1	none
CCSc1nnc(NC(=O)c2ccc(Br)s2)s1	PfGluPho inh 102 | PfGluPho conf 64 | Diaph ctr 10uM 70 | Diaph ctr 30uM 61
CCOC(=O)c1sc2nc(N3CCCC3)c3c(c2c1N)CC(C)(C)OC3	none
C[C@H](CO)N1C[C@H](C)[C@@H](CN(C)C(=O)NC2CCCCC2)Oc2c(NC(=O)C3CCCCC3)cccc2C1=O	none
COc1cc(N)c2ncccc2c1Br	none (no result: T cell modulator)
CC(C)NS(=O)(=O)c1ccc(CCC(=O)NCc2cccnc2)cc1	none
COc1cc2c(cc1[N+](=O)[O-])-c1ccc([N+](=O)[O-])cc1C2=NNC(N)=S	PfGluPho inh 73 (no result: HKDC1 inh, ATG4B inhibitor, T cell modulator) | PfGluPho conf inactive
COc1ccc(-c2noc(CCC(=O)N3CCN(c4ccccc4)CC3)n2)cc1	none (no result: T cell modulator)
CC(C)(C)c1nnc(NS(=O)(=O)c2cc(Cl)ccc2Cl)s1	none
Cc1cccc(OCCC(=O)NCC(=O)Nc2cccc(C)c2C)c1	PfGluPho inh 104.8 | PfGluPho conf 91.4 | Diaph ctr 10uM 80.6 | Diaph ctr 30uM 67.0
CC1(C)S[C@@H]2[C@H](NC(=O)[C@H](N)c3ccccc3)C(=O)N2[C@H]1C(=O)OC1OC(=O)c2ccccc21 (stereo partly drawn)	none
O=C1c2ccccc2C(Nc2ccc3c(c2)OCO3)N1Cc1ccco1 (stereo not drawn)	PfGluPho inh 61 | PfGluPho conf inactive
O=C(O)c1cc(N2C(=O)C=CC2=O)cc(N2C(=O)C=CC2=O)c1	PfGluPho inh 120.9 (no result: T cell modulator) | PfGluPho conf 104.6 | Diaph ctr 10uM inactive | Diaph ctr 30uM inactive
O=C(CSC(=S)N1CCCC1)c1ccccc1	none
CC(C)C(=O)N1CCN(c2ccc(NC(=O)c3ccc4c(c3)OCCO4)cc2Cl)CC1	PfGluPho inh 68 | PfGluPho conf inactive
O=C1OC(Cc2ccccc2)(c2ccccc2)c2ccccc21 (stereo not drawn)	none (no result: HKDC1 inh, ATG4B inhibitor, T cell modulator)
